According to paper PMC6128401 (Molecular pharmaceutics, 2017):

Legend:
[1] = biological target: T1, A431-CCK2R cell line expressing the human CCK2R (Homo sapiens, UniProt P32239); experiment: Cell uptake; format: cell-based; settings: A431-CCK2R cells, 2 h incubation, 0.4 nM
T1 sequence (P32239 1-447): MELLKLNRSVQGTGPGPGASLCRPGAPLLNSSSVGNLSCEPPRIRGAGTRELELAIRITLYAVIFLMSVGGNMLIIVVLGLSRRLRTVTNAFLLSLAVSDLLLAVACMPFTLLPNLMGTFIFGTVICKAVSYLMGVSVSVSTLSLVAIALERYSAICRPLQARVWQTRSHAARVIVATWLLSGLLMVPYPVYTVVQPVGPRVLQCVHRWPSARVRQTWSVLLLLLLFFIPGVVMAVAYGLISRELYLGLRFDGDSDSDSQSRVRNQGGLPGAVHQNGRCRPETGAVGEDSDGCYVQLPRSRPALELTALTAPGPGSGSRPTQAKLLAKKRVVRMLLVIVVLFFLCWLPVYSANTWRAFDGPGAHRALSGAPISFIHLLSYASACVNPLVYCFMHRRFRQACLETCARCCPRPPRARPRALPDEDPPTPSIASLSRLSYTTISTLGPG
Outline: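 A431-CCK2R and A431-mock cells were cultured in DMEM with 10% FBS, penicillin/streptomycin/L-glutamine at 37°C, 5% CO₂. They were seeded at 1.0×10⁶ cells/well and grown 48 h to confluency. Peptides were labelled with ¹⁷⁷LuCl₃ (~50 GBq/µmol) in ascorbate buffer pH 5 with gentisic acid and L-Met, 80°C. Triplicate wells received ~100,000 cpm (0.4 nM) for 2 h. The internalized fraction was gamma-counted as % of total added.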

[2] = Chemical stability in phosphate buffered saline; format: physicochemical; settings: PBS at RT, up to/after 4 h incubation
Outline: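 ¹⁷⁷Lu-labelled peptide (120 pmol/mL) was kept in phosphate buffered saline at room temperature. Aliquots were taken at intervals up to […] and analysed by HPLC for percentage intact radiopeptide relative to post-labelling radiochemical purity.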

[3] = Stability against enzymatic degradation in human serum; format: in vitro ADME
Outline: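 The ¹⁷⁷Lu-labelled peptide was incubated in human serum at 37°C and sampled at time points up to 24 h. Proteins were precipitated with acetonitrile (1:1.5) and centrifuged; supernatant was diluted 1:1 with water before HPLC for intact radiopeptide. Half-life came from first-order exponential decay fitting.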

[4] = format: physicochemical
Outline: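 Labelling used ~2 GBq ¹⁷⁷LuCl₃ in 1 mL dilute HCl, heated at 80°C for 15-25 min. Kits were stored up to 6 months; labelled product was held up to 48 h at room temperature or −20°C. Radiochemical purity was measured by RP-HPLC.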

[5] = test system: A431-CCK2R xenografts; experiment: Biodistribution: uptake in receptor-positive tumour xenograft; format: in vivo, BALB/c nude mice; settings: 30 min p.i.
Outline: (§1)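 Female and male BALB/c nude mice, 5-6 weeks old, carried A431-CCK2R and A431-mock xenografts in opposite flanks (2×10⁶ cells each). Tumours grew for ~14 days to ~0.2 g. Kit-prepared ¹⁷⁷Lu-peptide, 1 MBq (20 pmol; 50 GBq/µmol), was injected into the tail vein. Groups of five were killed at 30 min, 4 h, 1 d, 2 d, 3 d and 7 d; dissected tissues were gamma-counted and expressed as % IA/g.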

[6] = Biodistribution: uptake in normal organs and tissues; format: in vivo, BALB/c nude mice; settings: 30 min p.i.
Outline: as §1

[7] = test system: A431-CCK2R xenografts; experiment: Experimental radionuclide therapy, receptor-positive tumour growth; format: in vivo, BALB/c nude mice; settings: for mean SGR A431-CCK2R: single i.v. treatment; for TVDT increase by a factor in comparison to the control group: A431-CCK2R tumours
[8] = test system: A431-mock xenografts; experiment: Experimental radionuclide therapy, receptor-negative tumour growth; format: in vivo, BALB/c nude mice; settings: for mean SGR A431-mock: single i.v. treatment
[9] = Medullary toxicity: white blood cell and platelet counts; format: in vivo, BALB/c nude mice
Outline: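 Double-xenografted nude mice were dosed as in the therapy study (saline, 15 or 30 MBq i.v.), n=5. Weekly, 0.1 mL venous blood was drawn from the superficial temporal vein by lancet, up to eight samples per animal. White blood cells and platelets were counted on an automatic haematology analyser. Counts were expressed relative to basal values (week −2 = inoculation; week 0 = treatment).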

[10] = Renal toxicity: creatinine and urea in serum; format: in vivo, BALB/c nude mice
Outline: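 The same treated double-xenografted nude mice (saline, 15 or 30 MBq i.v.; n=5) gave weekly venous blood samples. Serum creatinine and urea were measured with specific kits on a semiautomatic biochemical analyser. Values were compared between treated and control groups over weeks from cell inoculation (week −2) onward.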

[11] = 15 MBq, one week after treatment
[12] = 15 MBq group, week 0 (week of treatment)
[13] = 15 MBq group, week -2 (cell inoculation)
[14] = 30 MBq group, week 0 (week of treatment)
[15] = 30 MBq group, week -2 (cell inoculation)

## CSCC[C@H](NC(=O)[C@H](Cc1c[nH]c2ccccc12)NC(=O)[C@H]1CCCCNC(=O)[C@H](NC(=O)CN2CCN(CC(=O)O)CCN(CC(=O)O)CCN(CC(=O)O)CC2)CCC(=O)N[C@@H](C)C(=O)N[C@@H](Cc2ccc(O)cc2)C(=O)N1)C(=O)N[C@@H](CC(=O)O)C(=O)N[C@@H](Cc1ccccc1)C(N)=O [^177Lu-DOTA-cyclo-MG1, metal not drawn]
[1]
  internalized radioligand fraction (% of total): 15.2±2.6%
[2]
  RCP during incubation in PBS: 86%
[3]
  half-life: 30.1 h
[4]; -20°C versus RT
  improvement of RCP by freezer storage: ~ 10%
[4]; during storage of the kits
  degree of Met-oxidation: 3.8-6.1%
[4]; kit storage up to 6 months, n=4
  mean RCP for the different time points after storage of the kits: 89.4±7.9%
[4]; kit-prepared, directly after preparation
  RCP after preparation: 93.3±1.6%
[4]; stored at RT
  RCP at 24 h after preparation: 89.8±2.8%
  RCP up to 4 h after preparation: > 92%
[5]
  maximal tumour uptake: 5.18 % IA/g
[6]
  kidney uptake, maximal value: 1.75 % IA/g
[7]; 15 MBq group (0.6 nmol)
  mean SGR A431-CCK2R: 0.046±0.002
[7]; 30 MBq group (1.2 nmol)
  mean SGR A431-CCK2R: 0.031±0.006
[7]; high activity group (30 MBq)
  TVDT increase by a factor in comparison to the control group: 2.6
[7]; low activity group (15 MBq)
  TVDT increase by a factor in comparison to the control group: 1.8
[8]; 15 MBq group (0.6 nmol)
  mean SGR A431-mock: 0.065±0.006
[8]; 30 MBq group (1.2 nmol)
  mean SGR A431-mock: 0.051±0.006
[8]; A431-mock tumours, high activity group (30 MBq)
  TVDT increase by a factor in comparison to the control group: 1.5
[9]; [11]
  reduction in PLT counts compared to the basal value: 51.2-52.8%
  reduction in WBC counts compared to the basal value: 37.8-40.8%
[9]; 15 MBq, week 2 after treatment, reference 558-1,454
  PLT value: 531±26 ×10^9/L
[9]; 30 MBq, after treatment
  decline of PLT value compared to the basal value: 44.8-58.0%
[9]; 30 MBq, week 1 after treatment
  reduction of WBC value compared to the basal value: 67.2-70.9%
[9]; 30 MBq, week 1 and 2 after treatment
  PLT value below the reference values: 486-530 ×10^9/L
[9]; 30 MBq, week 1 and 2 after treatment, reference 3.11-13.04
  WBC value below the lower reference limit: 2.17-2.94 ×10^9/L
[10]; [12]
  Creatinine (reference value 0.1-0.5): 0.3 ± 0.2 mg/dL
  Urea (reference value 17-38): 26 ± 2 mmol/L
[10]; 15 MBq group, week 1
  Creatinine (reference value 0.1-0.5): 0.2 ± 0.1 mg/dL
  Urea (reference value 17-38): 32 ± 3 mmol/L
[10]; 15 MBq group, week 2
  Creatinine (reference value 0.1-0.5): 0.3 ± 0.1 mg/dL
  Urea (reference value 17-38): 33 ± 2 mmol/L
[10]; 15 MBq group, week 3
  Creatinine (reference value 0.1-0.5): 0.3 ± 0.2 mg/dL
[10]; 15 MBq group, week 4
  Creatinine (reference value 0.1-0.5): 0.5 ± 0.1 mg/dL
[10]; 15 MBq group, week 5
  Creatinine (reference value 0.1-0.5): 0.7 mg/dL
[10]; 15 MBq group, week -1
  Creatinine (reference value 0.1-0.5): 0.2 ± 0.1 mg/dL
  Urea (reference value 17-38): 33 ± 4 mmol/L
[10]; [13]
  Creatinine (reference value 0.1-0.5): 0.2 ± 0.1 mg/dL
  Urea (reference value 17-38): 31 ± 3 mmol/L
[10]; 15 MBq, beginning from week 3 after treatment
  urea above the upper limit of the reference value: 39 to 48 mmol/L
[10]; [14]
  Creatinine (reference value 0.1-0.5): 0.3 ± 0.2 mg/dL
  Urea (reference value 17-38): 32 ± 5 mmol/L
[10]; 30 MBq group, week 1
  Creatinine (reference value 0.1-0.5): 0.3 ± 0.1 mg/dL
  Urea (reference value 17-38): 29 ± 4 mmol/L
[10]; 30 MBq group, week 2
  Creatinine (reference value 0.1-0.5): 0.2 ± 0.1 mg/dL
[10]; 30 MBq group, week 3
  Creatinine (reference value 0.1-0.5): 0.5 ± 0.2 mg/dL
[10]; 30 MBq group, week -1
  Creatinine (reference value 0.1-0.5): 0.2 ± 0.1 mg/dL
  Urea (reference value 17-38): 28 ± 3 mmol/L
[10]; [15]
  Creatinine (reference value 0.1-0.5): 0.2 ± 0.1 mg/dL
  Urea (reference value 17-38): 27 ± 5 mmol/L
[10]; 30 MBq, beginning from week 2 after treatment
  urea levels above the reference limit: 39 to 52 mmol/L
[10]; 30 MBq, beginning from week 4 after treatment
  creatinine levels above the reference limit: 0.6 to 0.8 mg/dL
